# ChEMBL document CHEMBL4152283, “Discovery of potent and novel smoothened antagonists via structure-based virtual screening and biological assays” (Eur J Med Chem, 2018)
# Activity calls are given as the source filed them. The rule behind the calls is not given here.
# Target: T1, Protein smoothened (Homo sapiens, UniProt Q99835)
# Assay: Antagonist activity at Smo receptor (unknown origin)
# Assay type: functional
# T1 sequence (Q99835 whole entry): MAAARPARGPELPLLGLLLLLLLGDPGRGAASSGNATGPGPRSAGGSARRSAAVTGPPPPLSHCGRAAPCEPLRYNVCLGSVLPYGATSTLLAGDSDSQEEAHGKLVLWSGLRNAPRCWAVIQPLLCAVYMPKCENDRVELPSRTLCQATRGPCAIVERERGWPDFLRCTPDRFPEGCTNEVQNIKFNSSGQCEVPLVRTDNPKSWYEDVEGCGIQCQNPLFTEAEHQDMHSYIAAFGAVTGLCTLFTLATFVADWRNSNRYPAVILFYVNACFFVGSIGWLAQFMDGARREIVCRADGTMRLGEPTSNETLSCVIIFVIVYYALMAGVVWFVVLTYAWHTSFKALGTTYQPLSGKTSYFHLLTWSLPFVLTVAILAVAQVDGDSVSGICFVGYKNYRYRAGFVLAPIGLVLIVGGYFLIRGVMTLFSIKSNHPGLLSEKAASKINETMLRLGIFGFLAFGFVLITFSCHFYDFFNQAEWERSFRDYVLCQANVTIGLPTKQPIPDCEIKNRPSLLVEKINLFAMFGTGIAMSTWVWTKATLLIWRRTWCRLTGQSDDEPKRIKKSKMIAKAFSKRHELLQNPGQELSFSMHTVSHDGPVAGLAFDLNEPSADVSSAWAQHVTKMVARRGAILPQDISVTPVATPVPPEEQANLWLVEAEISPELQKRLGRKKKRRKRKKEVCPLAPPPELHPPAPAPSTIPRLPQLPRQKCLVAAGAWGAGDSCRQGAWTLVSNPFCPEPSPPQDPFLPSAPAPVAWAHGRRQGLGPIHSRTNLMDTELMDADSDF
row,Structure (SMILES),IC50
1,COc1cc(C(=O)NC(=N)Nc2cccc(NC(=O)c3ccc(-c4ccccc4)cc3)c2)cc(OC)c1OC,0.01 µM

# Target: T1, Protein smoothened
# Assay: Displacement of BODIPY-Cyclopamine from human HA-tagged Smo receptor expressed in human U2OS cells at 3 to 1000 nM by DAPI staining based fluorescence microscopic method
# Assay type: cell-based
# Summary of the method: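 Puromycin-selected U2OS clone expressing HA-tagged human Smo, seeded 10,000 cells/well in 10% serum DMEM and cultured 48 h at 37 °C. Cells fixed in 4% PFA for 20 min, DAPI (5 µg/mL) for 10 min, PBS washes, then 2 h at room temperature with 100 nM BODIPY-cyclopamine plus serially diluted compound. PBST washes, automated high-content fluorescence imaging, data normalized to GDC-0449. Sigmoidal fit for IC50. Ki by Cheng-Prusoff using probe Kd 255 ± 57 nM.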
row,Structure (SMILES),inhibition
1,Cc1ccc(NCc2cccn2-c2nnc(N3CCC(C(=O)NC4CCCCC4C)CC3)s2)cc1 (stereo not given),Active

# Target: Protein smoothened (Mus musculus, UniProt P56726)
# Assay: Antagonist activity at Smo receptor in mouse NIH/3T3 cells harboring GRE-Luc assessed as inhibition of SAG-induced Hh signaling pathway co-incubated with SAG measured after 48 hrs by luciferase reporter gene assay
# Protein smoothened (Mus musculus, UniProt P56726), sequence (P56726 whole entry): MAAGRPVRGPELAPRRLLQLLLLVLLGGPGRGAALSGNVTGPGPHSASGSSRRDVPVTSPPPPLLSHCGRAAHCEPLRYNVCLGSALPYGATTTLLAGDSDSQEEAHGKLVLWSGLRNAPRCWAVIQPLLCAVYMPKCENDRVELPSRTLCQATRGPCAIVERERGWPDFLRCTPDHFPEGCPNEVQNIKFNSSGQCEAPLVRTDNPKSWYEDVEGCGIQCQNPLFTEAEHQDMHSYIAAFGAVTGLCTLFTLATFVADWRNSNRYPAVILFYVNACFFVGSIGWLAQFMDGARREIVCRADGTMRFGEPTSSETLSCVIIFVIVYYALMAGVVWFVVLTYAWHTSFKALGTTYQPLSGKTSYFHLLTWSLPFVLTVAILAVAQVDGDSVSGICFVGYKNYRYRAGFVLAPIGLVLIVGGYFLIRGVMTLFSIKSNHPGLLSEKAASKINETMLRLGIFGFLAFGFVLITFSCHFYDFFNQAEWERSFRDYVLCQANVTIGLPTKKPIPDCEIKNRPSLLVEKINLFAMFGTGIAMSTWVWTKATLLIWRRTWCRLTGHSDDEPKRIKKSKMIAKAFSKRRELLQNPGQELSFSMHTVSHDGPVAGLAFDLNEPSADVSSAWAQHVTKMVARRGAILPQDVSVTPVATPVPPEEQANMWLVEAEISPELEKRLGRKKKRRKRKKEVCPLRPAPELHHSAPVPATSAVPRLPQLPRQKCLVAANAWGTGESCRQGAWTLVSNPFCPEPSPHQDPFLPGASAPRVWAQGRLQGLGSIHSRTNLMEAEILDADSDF
row,IC50,Structure (SMILES)
1,> 10 µM,COc1ccc(Cl)cc1NC(=O)c1ccc(-n2nc(OCc3cccc(F)c3)ccc2=O)cc1
2,> 10 µM,COc1ccc2[nH]cc(CCNC(=O)c3ccccc3NC(=O)c3nsc4ccccc34)c2c1
3,> 10 µM,Cc1cccc(CNC(=O)Cc2cccc(N(Cc3ccccc3)C(=O)c3ccc(C#N)cc3)c2)c1
4,1.2 µM,O=C(Nc1cccc(N2CCCN(Cc3ccc(F)c(F)c3)C2=O)c1)OCc1ccccc1
5,> 10 µM,Cc1ccc(NC(=O)CSc2nc3ccc(NC(=O)c4ccccc4Cl)cc3s2)cc1Cl
6,4.6 µM,Cc1ccc(-c2cc3c(N4CCC(C(=O)NC(C)c5ccccc5)CC4)nccn3n2)cc1C (stereo not given)
7,2.4 µM,O=C(Nc1ccc(N2CCN(Cc3ccccc3O)CC2)nc1)c1ccccc1C(F)(F)F
8,> 10 µM,O=C(CSc1nnc(CNC(=O)c2cccs2)n1-c1ccccc1)Nc1nc2ccccc2s1
9,> 10 µM,Cc1c(C(=O)NC2CCCCC2)sc2ncn(CC(=O)Nc3cccc(C(F)(F)F)c3)c(=O)c12
10,> 10 µM,CCC(Sc1nnc2c(=O)n(-c3ccc(C)c(C)c3)ccn12)C(=O)Nc1ccccc1C (stereo not given)
11,> 10 µM,COc1ccc(-n2nc(C(=O)NCC(=O)Nc3nc4ccccc4s3)c3ccccc3c2=O)cc1
12,> 10 µM,COc1cc(F)ccc1S(=O)(=O)NCCNc1nc(-c2ccc(F)cc2)nc2ccccc12
13,> 10 µM,CC(C)c1ccc(NC(=O)c2cc(S(=O)(=O)N3CCN(c4ccccc4F)CC3)ccc2F)cc1

# Second part, the molecule before the results:
row,Structure (SMILES),IC50
1,Cc1ccc(NCc2cccn2-c2nnc(N3CCC(C(=O)NC4CC4)CC3)s2)cc1,4.2 µM
2,O=C1CC(NC2CCN(c3ccc(C(F)(F)F)cn3)CC2)C(=O)N1c1ccc(F)cc1 (stereo not given),> 10 µM
3,CN(C(=O)Cn1c(=O)n(CCCC(=O)NCc2ccccc2)c(=O)c2sccc21)c1ccccc1,> 10 µM
4,Cc1ccc(NCc2cccn2-c2nnc(N3CCC(C(=O)N4CCCC4)CC3)s2)cc1,4.3 µM
5,Cc1ccc(NCc2cccn2-c2nnc(N3CCC(C(=O)NC4CCCCC4C)CC3)s2)cc1 (stereo not given),0.047 µM
6,Cc1ccc(NCc2cccn2-c2nnc(N3CCC(C(=O)NCC(C)C)CC3)s2)cc1,1.1 µM
7,CC1CCN(C(C)CNC(=O)c2ccc3c(c2)NC(=O)C(CS(=O)(=O)Cc2ccc(F)cc2Cl)N3)CC1 (stereo not given),> 10 µM
8,CC1Cc2ccccc2N1C(=O)c1ccc(=O)n(CCC(=O)N2CCN(c3ccccc3)CC2)n1 (stereo not given),3 µM
9,Cc1ccc(NCc2cccn2-c2nnc(N3CCC(C(=O)NC(C)C)CC3)s2)cc1,1.2 µM
10,Cc1ccc(NCc2cccn2-c2nnc(N3CCC(C(=O)NC4CCCC4)CC3)s2)cc1,0.53 µM
11,CCn1cc(C(=O)O)c(=O)c2cc(F)c(N3CCN(C(=S)NC(=O)Cc4ccc(Cl)cc4)CC3)cc21,> 10 µM
12,Cc1ccc(NCc2cccn2-c2nnc(N3CCC(C(=O)NC4CCCCC4C)CC3)s2)cn1 (stereo not given),0.24 µM
13,Cc1ccc(NCc2cccn2-c2nnc(N3CCC(C(=O)NC4CCCCC4)CC3)s2)cc1,0.66 µM
14,COc1cccc2c1OC1(C)CC2NC(=O)N1c1cccc(C(=O)N2CCN(c3ccccc3F)CC2)c1 (stereo not given),> 10 µM
15,Cc1oc(-c2cccc(Cl)c2)nc1CN1CCC(C(=O)NC2CCCc3ccccc32)CC1 (stereo not given),0.95 µM
16,Cc1ccc(NCc2cccn2-c2nnc(N3CCC(C(=O)N4CCC(O)C4)CC3)s2)cc1 (stereo not given),7.6 µM
17,Cc1ccc(NCc2cccn2-c2nnc(N3CCC(C(=O)NCC(C)(C)O)CC3)s2)cc1,4.3 µM
18,Cc1ccc(NCc2cccn2-c2nnc(N3CCC(C(=O)NC4CCCCC4C)CC3)s2)nc1 (stereo not given),0.058 µM
19,CCNC(=O)C1CCN(c2nnc(-n3cccc3CNc3ccc(C)cc3)s2)CC1,5.2 µM
20,Cc1ccc(NCc2cccn2-c2nnc(N3CCC(C(=O)NCC4CC4)CC3)s2)cc1,1.7 µM
